Laboratory results reported in ChEMBL document CHEMBL1153390, “Substituted terphenyl compounds as the first class of low molecular weight allosteric inhibitors of the luteinizing hormone receptor” (J Med Chem, 2009).
Calls of active or inactive are those of the source. The calls are words filed in the database; no cut-off is given here.

Tests used:
[1] = target: T1, Lutropin-choriogonadotropic hormone receptor (Homo sapiens, UniProt P22888); assay: Displacement of [3H]Org43553 from human luteinizing hormone receptor expressed in CHOK1 cells assessed as increase in radioligand dissociation at 10 uM by scintillation spectrometry relative to control; format: cell-based; details: CHO-K1
T1 sequence (P22888 whole entry): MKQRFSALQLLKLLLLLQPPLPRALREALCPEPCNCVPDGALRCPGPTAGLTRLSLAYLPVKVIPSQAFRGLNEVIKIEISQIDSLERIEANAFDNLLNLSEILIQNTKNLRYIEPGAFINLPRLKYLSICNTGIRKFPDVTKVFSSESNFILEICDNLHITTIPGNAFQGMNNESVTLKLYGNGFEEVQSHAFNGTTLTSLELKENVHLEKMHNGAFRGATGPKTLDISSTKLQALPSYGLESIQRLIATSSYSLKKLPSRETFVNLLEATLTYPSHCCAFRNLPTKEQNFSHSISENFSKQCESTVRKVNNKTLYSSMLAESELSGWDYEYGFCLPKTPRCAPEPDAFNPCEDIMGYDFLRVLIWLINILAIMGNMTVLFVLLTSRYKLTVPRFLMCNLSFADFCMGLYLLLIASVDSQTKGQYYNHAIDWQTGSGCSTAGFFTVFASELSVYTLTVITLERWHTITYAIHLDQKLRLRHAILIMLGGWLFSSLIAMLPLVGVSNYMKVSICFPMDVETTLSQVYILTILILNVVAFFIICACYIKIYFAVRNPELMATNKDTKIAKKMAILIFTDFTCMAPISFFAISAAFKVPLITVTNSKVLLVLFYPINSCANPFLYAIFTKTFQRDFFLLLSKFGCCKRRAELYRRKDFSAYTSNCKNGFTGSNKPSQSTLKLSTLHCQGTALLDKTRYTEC
Method in brief: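 Membranes (50 µg protein) from CHO-K1 cells stably expressing human LH receptor preloaded with 4.5 nM [3H]Org 43553 for 90 min at 30 °C in 25 mM Tris-HCl pH 7.4, 2 mM MgCl2, 0.1% BSA. Dissociation then started with 10 µM Org 43553 ± 10 µM compound in 50% DMSO vehicle. Bound label measured after 30 min by GF/B filtration and scintillation counting. Control set at 100%. n=2, duplicate.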

[2] = target: T1, Lutropin-choriogonadotropic hormone receptor; assay: Displacement of [3H]Org43553 from human luteinizing hormone receptor expressed in CHOK1 cells at 10 uM by scintillation spectrometry; format: cell-based; details: CHO-K1
Method in brief: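 Membranes (50 µg protein) from CHO-K1 cells stably expressing human LH receptor incubated 90 min at 30 °C with 4.5 nM [3H]Org 43553 and 10 µM compound. Buffer was 25 mM Tris-HCl pH 7.4, 2 mM MgCl2, 0.1% BSA. Nonspecific binding defined with 10 µM Org 43553. Filtration on GF/B, ice-cold washes, scintillation counting. Result given as % displacement of specific binding, n=2, duplicate.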

[3] = target: T1, Lutropin-choriogonadotropic hormone receptor; assay: Antagonist activity at human luteinizing hormone receptor expressed in CHOK1 cells assessed as decrease in Org 43553 activation potency at 10 uM by c-AMP-mediated luciferase assay; format: functional, cell-based; details: CHO-K1
Method in brief: (§1)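 Cells as for the CRE-luciferase assay (human LH receptor, CHO-K1), stimulated 4 h with ten concentrations of recLH, rec-hCG or Org 43553, with or without 10 µM test compound. Luminescence read-out. Shift is the EC50 ratio with/without compound; 1 nM recLH response set 100%. At least three assays in duplicate.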

[4] = target: T2, Adenosine receptor A3 (Homo sapiens) (UniProt P0DMS8); assay: Activity at adenosine A3 receptor assessed as allosteric modulation
T2 sequence (whole entry): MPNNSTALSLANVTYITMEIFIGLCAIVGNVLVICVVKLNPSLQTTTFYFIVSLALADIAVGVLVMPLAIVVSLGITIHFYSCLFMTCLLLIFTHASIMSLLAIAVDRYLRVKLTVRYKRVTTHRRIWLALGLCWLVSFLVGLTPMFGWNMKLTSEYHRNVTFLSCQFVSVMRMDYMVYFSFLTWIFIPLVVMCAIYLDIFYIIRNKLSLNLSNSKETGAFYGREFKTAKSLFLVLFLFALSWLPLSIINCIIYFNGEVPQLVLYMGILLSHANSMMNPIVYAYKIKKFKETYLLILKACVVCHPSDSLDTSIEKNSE

[5] = target: T1, Lutropin-choriogonadotropic hormone receptor; assay: Displacement of [125I]human chorionic gonadotropin from human luteinizing hormone receptor expressed in CHOK1 cells assessed as increase in radioligand dissociation at 10 uM after 4 hrs by infinite dilution method; format: cell-based; details: CHO-K1
Method in brief: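 CHO-K1 membranes expressing human LH receptor, prelabelled with 125I-hCG. Dissociation was started by infinite dilution in the presence of 10 µM compound, and bound radioligand was measured after 4 h. t=0 binding set 0% dissociation, nonspecific 100%. At least two assays in triplicate.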

[6] = target: T1, Lutropin-choriogonadotropic hormone receptor; assay: Agonist activity at human luteinizing hormone receptor expressed in CHOK1 cells assessed as c-AMP-mediated luciferase production; format: functional, cell-based, CHO-K1
Method in brief: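 CHO-K1 cells stably expressing human LH receptor and CRE-luciferase, 7.5 × 10^5 cells/mL in DMEM/F12 with insulin and apo-transferrin. Stimulated 4 h, then luciferase read by luminescence. Basal activity set 0%; 1 nM recLH set 100%. Means of at least three assays in duplicate.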

[7] = target: T1, Lutropin-choriogonadotropic hormone receptor; assay: Displacement of [125I]human chorionic gonadotropin from human luteinizing hormone receptor expressed in CHOK1 cells by gamma counting; format: cell-based; details: CHO-K1
[8] = target: T1, Lutropin-choriogonadotropic hormone receptor; assay: Antagonist activity at human luteinizing hormone receptor expressed in CHOK1 cells assessed as decrease in recombinant human chorionic gonadotropin activation potency at 10 uM by c-AMP-mediated luciferase assay; format: functional, cell-based; details: CHO-K1; method in brief: as §1
[9] = target: T1, Lutropin-choriogonadotropic hormone receptor; assay: Displacement of [3H]Org43553 from human luteinizing hormone receptor expressed in CHOK1 cells; format: cell-based, CHO-K1
Method in brief: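 CHO-K1 membranes stably expressing human LH receptor, 50 µg protein, in 25 mM Tris-HCl pH 7.4 with 2 mM MgCl2 and 0.1% BSA. Incubated with 4.5 nM [3H]Org 43553 at 30 °C for 90 min, using 10 µM or a range of competitor concentrations. Nonspecific binding defined with 10 µM Org 43553. Read by filtration and scintillation counting; IC50 from nonlinear regression.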

[10] = target: T1, Lutropin-choriogonadotropic hormone receptor; assay: Antagonist activity at human luteinizing hormone receptor expressed in CHOK1 cells assessed as decrease in recombinant luteinizing hormone activation potency at 10 uM by c-AMP-mediated luciferase assay; format: functional, cell-based; details: CHO-K1; method in brief: as §1
[11] = target: T1, Lutropin-choriogonadotropic hormone receptor; assay: Agonist activity at human luteinizing hormone receptor expressed in CHOK1 cells assessed as c-AMP-mediated luciferase production at 10 uM; format: functional, cell-based; details: CHO-K1
[12] = target: Adenosine receptor A2a (Homo sapiens) (UniProt P29274); assay: Binding affinity to adenosine A2A receptor
Chain of Adenosine receptor A2a (Homo sapiens) (P29274 whole entry): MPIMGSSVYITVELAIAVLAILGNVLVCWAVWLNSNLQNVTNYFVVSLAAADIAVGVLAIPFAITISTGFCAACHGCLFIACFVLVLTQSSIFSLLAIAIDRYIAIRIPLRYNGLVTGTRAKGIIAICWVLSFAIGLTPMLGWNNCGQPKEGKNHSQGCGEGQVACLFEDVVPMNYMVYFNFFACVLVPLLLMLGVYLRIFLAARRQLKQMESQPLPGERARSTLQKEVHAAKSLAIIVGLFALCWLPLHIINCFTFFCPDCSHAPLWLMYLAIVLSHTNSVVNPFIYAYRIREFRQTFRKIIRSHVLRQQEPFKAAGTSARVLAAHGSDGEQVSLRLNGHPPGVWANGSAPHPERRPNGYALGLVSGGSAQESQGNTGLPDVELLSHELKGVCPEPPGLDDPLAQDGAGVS

[13] = target: T3, Adenosine receptor A1 (Homo sapiens) (UniProt P30542); assay: Binding affinity to adenosine A1 receptor
T3 sequence (whole entry): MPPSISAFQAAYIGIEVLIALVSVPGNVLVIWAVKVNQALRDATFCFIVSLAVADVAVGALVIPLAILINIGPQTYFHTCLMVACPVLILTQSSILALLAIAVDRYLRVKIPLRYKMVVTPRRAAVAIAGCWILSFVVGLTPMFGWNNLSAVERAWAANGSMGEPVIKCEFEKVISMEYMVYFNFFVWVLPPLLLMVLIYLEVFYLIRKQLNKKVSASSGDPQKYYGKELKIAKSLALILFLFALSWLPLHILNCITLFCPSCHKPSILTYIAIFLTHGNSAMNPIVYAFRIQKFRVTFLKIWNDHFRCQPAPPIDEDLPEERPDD

| Structure (SMILES) | Activity [1] [%] | Activity [2] [%] | also measured |
| --- | --- | --- | --- |
| COc1ccc(NC(=O)Oc2cc(-c3ccccc3)cc(-c3ccccc3)c2)cc1 | 35 | 58 |  |
| O=C(Nc1cc(-c2ccccc2)cc(-c2ccccc2)c1)NC1CCCC1 | 70 | 49 |  |
| O=C(NC1CCCC1)Oc1cc(-c2ccc(Cl)cc2)cc(-c2ccc(Cl)cc2)c1 |  | 55 |  |
| O=C(NC1CCCC1)Oc1cc(-c2ccccc2)cc(-c2ccccc2)c1 | 88 | 91 | fold change (FC) [3]: 2; Activity [4]: inactive; Activity [5]: Active; EC50 [6]: 1600 nM; Activity [7]: inactive; fold change (FC) [8]: 3; IC50 [9]: 2300 nM; Activity ([9]; CHO-K1): Dose-dependent effect; fold change (FC) [10]: 3; Activity [11]: 31% |
| CCCCNC(=O)Oc1cc(-c2ccccc2)cc(-c2ccccc2)c1 | 65 | 61 |  |
| O=C(Nc1ccc(Cl)cc1)Oc1cc(-c2ccccc2)cc(-c2ccccc2)c1 | 19 | 9 |  |
| O=C(Nc1ccccc1)Oc1cc(-c2ccccc2)cc(-c2ccccc2)c1 | 79 | 28 | Activity [12]: inactive; Activity [13]: inactive |
| CC(C)NC(=O)Oc1cc(-c2ccccc2)cc(-c2ccccc2)c1 | 55 | 14 |  |
| c1ccc(Cn2cnc3c(-c4ccccc4)cc(-c4ccccc4)nc32)cc1 | 16 |  |  |
| O=C(NC1CCCC1)Oc1cccc(-c2ccccc2)c1 | 75 | 81 | Activity [3]: Active; Activity [8]: Active; Activity [10]: Active |
| O=C(NC1CCCC1)Oc1cc(-c2ccccc2)cc(-c2ccc(Cl)c(Cl)c2)c1 | 64 | 69 |  |
| O=C(NC1CCCC1)Oc1cc(-c2ccccc2)cc(-c2ccc(Cl)cc2)c1 | 71 | 77 |  |
| O=C(Nc1cc(-c2ccccc2)cc(-c2ccccc2)c1)C1CCCC1 | 56 | 30 |  |
| N#Cc1c(N)cc(-c2ccccc2)cc1-c1cccs1 | 29 |  |  |
| Nc1cc(-c2ccccc2)cc(-c2ccccc2)c1 | 42 | 9 |  |
| O=C(NC1CCCC1)Oc1cc(-c2ccc(Cl)c(Cl)c2)cc(-c2ccc(Cl)c(Cl)c2)c1 |  | 7 |  |
| CCNC(=O)Oc1cc(-c2ccccc2)cc(-c2ccccc2)c1 | 61 | -1 |  |
| O=C(NC1CCCCC1)Oc1cc(-c2ccccc2)cc(-c2ccccc2)c1 | 51 | 83 |  |
| Oc1cc(-c2ccccc2)cc(-c2ccccc2)c1 | 27 | -2 |  |
| COc1ccc(-c2cc(OC(=O)NC3CCCC3)cc(-c3ccccc3)c2)cc1 | 83 | 67 |  |
| CC(C)(C)NC(=O)Oc1cc(-c2ccccc2)cc(-c2ccccc2)c1 | 82 | 68 |  |
| Cc1ccc(-c2cc(OC(=O)NC3CCCC3)cc(-c3ccccc3)c2)cc1 | 102 | 72 | Activity [3]: Active; Activity [10]: Active |
| COc1ccc(-c2cc(OC(=O)NC3CCCC3)cc(-c3ccc(OC)cc3)c2)cc1 | 31 | 17 |  |
| CCCCCNC(=O)Oc1cc(-c2ccccc2)cc(-c2ccccc2)c1 | 80 | 30 |  |
| COc1ccc(C(=O)Nc2nc(-c3ccccc3)cc(-c3ccccc3)n2)cc1 | 42 |  |  |
| Cc1ccc(-c2cc(OC(=O)NC3CCCC3)cc(-c3ccc(C)cc3)c2)cc1 | 59 | 62 |  |
| O=C(Oc1cc(-c2ccccc2)cc(-c2ccccc2)c1)C1CCCC1 | 41 | 9 |  |
| CCCNC(=O)Oc1cc(-c2ccccc2)cc(-c2ccccc2)c1 | 72 | 47 |  |
